# High-throughput results deposited in PubChem BioAssay by The Scripps Research Institute Molecular Screening Center.
# The list is not random: actives were taken first. Their share in the collection is about 2.3%.
# TAAR1 agonist – human TAAR1 agonism; activation, % at 3 µM; 360,000 tested, 0.99% active; Q96RJ0; CHO RD-HGA16 TAAR1, Fluo-8 calcium fluorescence; vehicle wells 0%, saturating PEA agonist 100%;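 active = activation above the mean activation of all test compounds in the run plus 3 SD, cut at about 38% in these data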
#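 Test system: RD-HGA16 (CHO) cells co-expressing Gα16 and hTAAR1; dosing: one-point dosing at 3 µM (nominal); timing: 17-24 h seeding, 75 min 37 °C dye, 30 min RT; signal: kinetic Fluo-8 calcium fluorescence; read-out basis: % activation relative to PEA EC100 response; controls: DMSO and PEA EC100; replicates: n 1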
# V1aR counter – activates human V1a receptor in oxytocin agonist counter-screen | 320,000 tested, 0.25% active | activation, % at 3 µM | CHO-V1R cells, Fluo-8 calcium fluorescence, agonist mode; 0% DMSO, 100% 3 nM vasopressin;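 active = activation above the mean activation of all tested compounds plus 3 SD, per screening run, cut at about 20% in these data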;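 also: signal is peak over basal fluorescence ratio across a 100 second FLIPR read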
# TAAR1 antag – human TAAR1 antagonism; Q96RJ0; CHO RD-HGA16 TAAR1, Fluo-8 calcium fluorescence, antagonist; inhibition, % at 3 µM; AID 624466; 360,000 tested, 1.5% active;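 active = inhibition above a per-plate cutoff, the mean inhibition of test compounds on that plate plus 3 SD, cut at about 49% in these data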;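 also: 0% = DMSO plus EC80 beta-PEA response and 100% = DMSO alone without agonist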
#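 Test system: hTAAR1-expressing CHO RD-HGA16 cells, Gα16-coupled; Probe or stimulus: EC80 β-phenethylamine stimulus; Compound dosing: single nominal final test compound concentration of 3 µM; Timing: 140 s kinetic read after compound, 140 s after agonist; Signal: Fluo-8 calcium-sensitive fluorescence; Measure: % inhibition of agonist calcium response; Controls: DMSO and EC80 PEA controls.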
# OXTR agonist – activates the human oxytocin receptor; CHO-OTR cells, Fluo-8 calcium fluorescence; normalized: DMSO 0%, oxytocin 100%; activation, % at 3 µM; 320,000 tested, 0.32% active; AID 2435;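 active = activation above the mean of all tested compounds plus 3 SD, cutoff set per screening run, cut at about 20% in these data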;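 also: peak over basal fluorescence ratio from a 100 s FLIPR kinetic read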
# Target sequence (P30559 whole entry, looked up): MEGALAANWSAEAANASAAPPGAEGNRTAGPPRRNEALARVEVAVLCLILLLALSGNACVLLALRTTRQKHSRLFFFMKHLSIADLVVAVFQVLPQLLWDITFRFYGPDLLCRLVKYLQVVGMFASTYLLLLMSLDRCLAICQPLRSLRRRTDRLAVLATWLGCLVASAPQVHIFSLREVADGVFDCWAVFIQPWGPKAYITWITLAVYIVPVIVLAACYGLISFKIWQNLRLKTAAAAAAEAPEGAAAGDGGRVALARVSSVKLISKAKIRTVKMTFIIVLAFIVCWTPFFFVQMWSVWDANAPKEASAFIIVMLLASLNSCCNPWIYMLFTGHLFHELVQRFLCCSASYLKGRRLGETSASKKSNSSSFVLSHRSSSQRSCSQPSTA
# OXTR potentiator – human OXTR potentiation | CHO-OTR cells, Fluo-8 calcium fluorescence, potentiator mode; 0% = oxytocin EC15, 100% = EC100 | 320,000 tested, 0.061% active | P30559 | AID 2445 | activation, % at 3 µM;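 active = activation above that plate's cutoff, the mean activation of tested compounds plus 3 SD, cut at about 6.6% in these data, passing the limit was not always enough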;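 also: 100% uses oxytocin at 75 nM as the full agonist control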
#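 assay system = CHO-OTR cells, human receptor | schedule = compound 6 min at room temperature before oxytocin, 100 s read | detection = Fluo-8 intracellular calcium fluorescence, ex 470-495, em 515-575 nm | evaluation = normalized max/min fluorescence ratio, % activation | control set = EC15 oxytocin alone as 0%, 75 nM oxytocin (EC100) as 100%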
# * marks the source's active call; other numbers are inactive results; nt = no result shown.
SMILES,TAAR1 agonist,V1aR counter,TAAR1 antag,OXTR agonist,OXTR potentiator
O=C(NCCc1ccccc1)c1ccc(NC(=O)C2CCC2)cc1,5.1,nt,17.4,nt,nt
O=C(C(=O)N1CCN(C(=O)c2cccs2)CC1)c1cccc(C(F)(F)F)c1,1.1,nt,-16.4,nt,nt
COC(=O)Cn1c(N)[n+](Cc2ccccc2)c2ccccc21,8.1,0.4,-22.9,1.2,-14.7
Cc1cccc(OCC(=O)OCC(=O)Nc2sccc2C(N)=O)c1,29.9,12.8,55.5*,18.0,-9.9
CC1Sc2ccc(S(=O)(=O)CCC(=O)N3CCN(c4cccc(Cl)c4)CC3)cc2NC1=O (stereo not drawn),10.1,13.6,50.3*,12.3,-12.3
COc1ccc(C(=O)NC2CCCc3c2cnn3-c2cccc(C)c2C)o1 (stereo not drawn),0.6,9.5,24.0,6.0,-7.0
Fc1ccc2[nH]c3c(N4CCN(c5ccccc5)CC4)ncnc3c2c1,21.7,10.8,56.7*,15.1,-32.6
CC1(C)SC(=S)N(/N=C/c2ccccc2)C1N(O)C(=O)Nc1ccc([N+](=O)[O-])cc1 (stereo not drawn),44.2*,8.2,-6.5,11.9,-22.5
CC(=O)C1=C(C)N(Cc2ccc(Br)cc2)C(=S)NC1c1cccc(Br)c1 (stereo not drawn),-0.1,nt,5.9,nt,nt
Cc1nn(CC(=O)c2ccc3c(c2)OCCO3)c(=O)c(C#N)c1C,4.5,0.6,-9.9,0.3,-3.1
Cc1ccc(C(=O)Oc2cccc(NC(=O)c3cccs3)c2)cc1S(=O)(=O)N1CCOCC1,11.2,0.0,57.1*,-2.1,-19.1
COC(=O)c1ccc(/C=C/C(=O)OCC(=O)c2ccc[nH]2)cc1,3.6,2.9,-3.7,1.8,-3.9
Cc1c(C(=O)NC(=S)Nc2ccc(NC(=O)c3cccs3)cc2)cccc1[N+](=O)[O-],9.4,4.0,67.7*,4.6,-18.1
CCOc1ccc(CCNC(=O)c2cc3c(C)nccc3[nH]c2=O)cc1OCC,12.7,1.6,51.2*,-1.6,-10.0
COC(=O)c1c(-c2ccc(S(C)(=O)=O)cc2)sc2ccc(OC)cc12,8.7,0.6,49.2*,2.4,-10.1
CCNC(=O)c1cc2c(c(-c3cccc(-c4cc5ccccc5o4)c3)n1)[C@H](CCO)N(C(=O)NC(C)C)C2,11.6,nt,55.6*,nt,nt
O=C(COc1ccccc1)Nc1ccc(CSc2ccccc2)cc1,7.3,1.9,50.8*,0.5,-14.1
COc1cc(OC)cc(C(=O)Nc2nc(CC(=O)NCCc3ccccc3)cs2)c1,5.4,-1.4,32.8,-2.2,10.5
S=C(Nc1ccc(Cl)cc1)NC1CC2CCC(C1)N2Cc1ccccc1 (stereo not drawn),25.3,14.5,20.2,20.9*,-11.6
O=C(Nc1ccncc1)C1CCN(S(=O)(=O)c2ccc(Cl)c(C(F)(F)F)c2)CC1,48.1*,6.8,2.9,11.9,-10.1
O=C(CCc1ccccc1)NC1(Cc2ccccc2)CCN(CCCc2ccccc2)C1=O (stereo not drawn),7.2,-1.2,55.3*,-0.5,0.6
O=C(CCC(=O)N(CC(=O)NC1CCCCC1)Cc1cccs1)Nc1nccs1,0.9,-0.3,-7.3,0.8,1.7
COc1ccccc1CCNC(=O)C(=O)NCC1OCCN1S(=O)(=O)c1ccc(Cl)cc1 (stereo not drawn),36.4,2.1,7.4,0.8,-6.9
NC(CCc1ccccc1)c1csc(NC(=O)Nc2cccc(Cl)c2)n1 (stereo not drawn),39.0*,nt,46.3,nt,nt
CCOc1ccc(NC(=O)CSc2nc3cc(C(=O)NCC4CCCO4)ccc3c(=O)n2CC2CCCO2)cc1 (stereo not drawn),-0.4,nt,-3.2,nt,nt
SMILES,TAAR1 agonist,V1aR counter,TAAR1 antag,OXTR agonist,OXTR potentiator
CCOc1ccc(-c2n[nH]c(=S)c3ccccc23)cc1,-1.4,-1.2,-16.8,-2.2,-7.2
CN(C(=O)COc1ccccc1C(=O)NCCOc1ccccc1)c1ccccc1,16.4,6.4,74.9*,2.1,-11.5
COc1ccc(OC)c(CCNC(=O)c2ccc(CS(=O)Cc3cccc(Cl)c3)o2)c1 (stereo not drawn),1.0,6.2,0.9,3.0,-8.2
CCOC(=O)C1CSCCS(=O)(=O)N1Cc1ccc(F)cc1F (stereo not drawn),3.4,nt,-0.3,nt,nt
O=C(Nc1ccc(Cc2ccncc2)cc1)c1ccc(S(=O)(=O)N2CCCC2)cc1,22.4,nt,56.6*,nt,nt
Cc1cc(C)c(C)c(S(=O)(=O)N2CCN(Cc3nc4ccccc4[nH]3)CC2)c1C,20.5,3.3,49.5*,3.1,-4.0
